This is a sample that favours compounds with a hit; in the whole collection about 2.7% have one here.
S100A4 MyoIIA: inhibitors of S100A4-myosin IIA peptide binding, primary screen, biochemical, fluorescence polarization, TAMRA-MyoIIA peptide; hit rate 0.14% among 360,000; AID 652163, 2013; inhibition, % at 10.7 µM;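 active = mean inhibition of at least 70% across replicates, with every replicate also reaching that level; inconclusive = mean inhibition reaches 70% but some replicates fall short; inactive = mean inhibition below 70%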
Target sequence (P26447 whole entry, looked up): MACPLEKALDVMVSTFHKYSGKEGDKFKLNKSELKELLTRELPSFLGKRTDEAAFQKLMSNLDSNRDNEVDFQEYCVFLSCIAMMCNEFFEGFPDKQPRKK
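System – human S100A4 monomer protein, biochemical binding assay · Buffer or medium – Calcium-containing HEPES buffer, pH 7.2 · Timing – 5 min between mix addition and reading · Also added – TAMRA-labelled myosin IIA heavy-chain peptide probe, 5 nM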
DENV2 CPE rescue: inhibitors of DENV2 cytopathic effect, primary screen, cell-based, plate reader, single concentration; DENV2-infected cells, cytopathic effect rescue; CPE inhibition, % at 9.99 µM; hit rate 1.7% among 350,000; AID 651640, 2012; in the data active = CPE inhibition above about 20%, passing the limit was not always enough; inconclusive = no clear call, values can overlap the other calls; tested in BHK-21 cells;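 also: 0% = median of neutral control wells and 100% = median of positive control wells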
CaV13 ICDI inh: Primary screen for inhibitors of IQ motif and Ca2+-dependent inactivation inhibitor domain binding in CACNA1D, Förster resonance energy transfer in living cells, …; HEK cells, CFP/YFP FRET ICDI-IQ, plate reader, 10 min; percent FRET-ratio fall versus neutral wells; inhibition, % at 12.3 µM; hit rate 0.098% among 340,000;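 active = mean replicate inhibition of at least 30% and at least 1% of replicates passing that level; inconclusive = only one of the two criteria is met; inactive = neither criterion is met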;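 also: 0% = median of the neutral control wells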
SIRT5 inh: SIRT5 desuccinylase inhibitors, primary screen, biochemical, fluorescence imaging, single point, set 5. NAD-dependent protein deacylase sirtuin-5, mitochondrial (Homo sapiens), Q9NXA8. Purified SirT5, succinyl-peptide AMC, trypsin-coupled fluorescence. inhibition, % at 15 µM. hit rate 1.1% among 330,000; in the data active = inhibition above about 15%; inconclusive = no clear call, values can overlap the other calls
MLL AF4-AF9 inh: inhibitors of AF4 peptide binding to AF9, primary screen, biochemical, AlphaScreen, biotin-AF4 peptide, FLAG-AF9, single point; Protein AF-9 (Homo sapiens), P42568; inhibition, % at 10 µM; hit rate 0.47% among 350,000;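 active = every replicate reaching a set inhibition limit, whatever the replicate mean, cut at about 25% in these data; inconclusive = mean inhibition reaches that limit but some replicates miss it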;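 also: 0% = plate neutral control median and 100% = total signal loss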
Target sequence (P42568 whole entry, looked up): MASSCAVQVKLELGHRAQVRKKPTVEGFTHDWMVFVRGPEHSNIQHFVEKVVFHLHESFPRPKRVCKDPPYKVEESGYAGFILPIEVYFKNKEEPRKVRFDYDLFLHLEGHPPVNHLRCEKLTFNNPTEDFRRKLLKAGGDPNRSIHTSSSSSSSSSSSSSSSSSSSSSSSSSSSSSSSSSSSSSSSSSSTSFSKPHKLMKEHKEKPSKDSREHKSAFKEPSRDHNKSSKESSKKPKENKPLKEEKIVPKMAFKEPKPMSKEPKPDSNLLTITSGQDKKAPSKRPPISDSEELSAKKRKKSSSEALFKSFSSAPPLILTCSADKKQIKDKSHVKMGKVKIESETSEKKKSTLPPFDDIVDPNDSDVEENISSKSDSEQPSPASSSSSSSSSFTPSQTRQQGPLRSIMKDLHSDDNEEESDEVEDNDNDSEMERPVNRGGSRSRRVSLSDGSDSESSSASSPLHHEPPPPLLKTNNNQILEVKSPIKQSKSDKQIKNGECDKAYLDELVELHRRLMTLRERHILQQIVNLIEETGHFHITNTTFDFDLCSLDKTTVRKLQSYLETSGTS
Active calls of the source: *; ? = inconclusive; . = no result shown; ! = a repeat was not active.

SMILES | S100A4 MyoIIA | DENV2 CPE rescue | CaV13 ICDI inh | SIRT5 inh | MLL AF4-AF9 inh
O=C(Nc1ccccc1)N1CCCCN2[C@H](C1)[C@H](c1ccc(-c3ccccc3)cc1)[C@@H]2CO | 45 | 0 | . | 0 | 5
CCOc1ccc(OCCSc2ccc(S(=O)(=O)N3CCN(C)CC3)cn2)cc1 | -1 | -1 | -6 | -2 | 27*
O=C(Nc1ccc(F)cc1)N[C@H]1CC[C@@H](CCn2cc(-c3ccc(F)cc3)nn2)O[C@H]1CO | 3 | -9 | . | -1 | -15
CC(/C=N/N1CCN(c2ccccn2)CC1)=C\c1ccccc1 | 17 | 23* | -5 | -4 | 9
COC1OC(c2ccccc2)=C(c2ccc(C(N)=O)cc2)c2ccc(F)cc21 (configuration not stated) | -1 | 0 | -10 | 36* | 3
O=S(=O)(CCN1C=CC(C(F)(F)F)=NCC1)c1ccc(F)cc1 | -1 | -1 | -4 | -2 | -1
O=C(CCNC(=O)c1ccco1)Nc1ccc(Cl)cc1F | -8 | 28* | -2 | -2 | -1
CC(C)CC#Cc1ccc2c(c1)O[C@@H](CN(C)CC1CC1)[C@@H](C)CN([C@@H](C)CO)S2(=O)=O | -4 | -7 | . | 6 | -3
C[C@@H]1CN([C@H](C)CO)C(=O)Cc2cc(NC(=O)CCCCCC(=O)Nc3ccccc3N)ccc2O[C@H]1CN(C)Cc1ccc2c(c1)OCO2 | 1 | -8 | . | . | -2
CN(Cc1ccccc1)C(=O)c1cccc(NC(=O)Cc2ccc(NC(=O)C3CCCN(C(=O)CCc4ccccc4)C3)cc2)c1 (configuration not stated) | -8 | 64* | -11 | -3 | 0
COc1ccc(S(=O)(=O)Nc2ccc3c(c2)C(=O)N([C@@H](C)CO)C[C@H](C)[C@H](CN(C)Cc2ccncc2)OCCCC[C@@H](C)O3)cc1 | 4 | 13 | . | 4 | 2
C[C@H]1CN([C@@H](C)CO)C(=O)c2cccc(NS(C)(=O)=O)c2O[C@@H]1CN(C)Cc1ccccc1 | 8 | 11 | . | 3 | -1
OC[C@H]1CC[C@@H]2O[C@H](CCc3ccc(-c4ccccc4)cc3)[C@@H](n3cc(C4CC4)nn3)C[C@@H]2O1 | -1 | 53* | . | 7 | -4
C[C@H]1CN([C@@H](C)CO)C(=O)c2cc(NC(=O)CCC(F)(F)F)ccc2O[C@H]1CN(C)CC1CCCCC1 | -6 | -6 | . | 4 | -3
COc1cccc(C(=O)Nc2nnc(-c3ccc(Cl)cc3)o2)c1 | 0 | 12 | -5 | . | 10
O=C(NC1CCCCC1)N[C@H]1CC[C@@H](CC(=O)N2CCOCC2)O[C@H]1CO | 0 | ? | . | -1 | 0
CN(C)CCNC(=O)c1cccc(-c2cnc3c(NC=O)cc(-c4ccc(F)cc4)cn23)c1 | -7 | -6 | -6 | -4 | 13
C[C@H]1CCCCO[C@H](CN(C)C(=O)CCCN(C)C)[C@@H](C)CN([C@@H](C)CO)C(=O)c2cc(NS(=O)(=O)c3cccs3)ccc2O1 | 8 | 23* | . | -3 | -2
O=C(O)c1cccc(S(=O)(=O)Nc2cccc3ccccc23)c1 | -9 | 12 | -5 | 2 | -6
CC(=C/c1ccccc1)/C=N/Nc1nc(N2CCCCC2)nc(N2CCCCC2)n1 | 2 | 64* | -3 | -2 | 6
Oc1ccccc1C=NCCN=Cc1ccccc1O | -4 | -4 | -10 | -5 | -3
CN=c1scc(-c2ccc(F)cc2)n1/N=C/c1ccc(O)c(O)c1 | 7 | 3 | -4 | 0 | 59*
Cc1ccc(S(=O)(=O)N(C)C[C@H]2Oc3ccc(NC(=O)CCN4CCOCC4)cc3C(=O)N([C@H](C)CO)C[C@H]2C)cc1 | -7 | 2 | . | -4 | 1
CCC(=O)Nc1cc(C(=O)OCc2ccc(C(=O)Oc3ccccc3)cc2)ccc1C | -2 | 82* | -5 | 0 | 1
Cn1cnc(S(=O)(=O)N2C[C@@H](O)COC[C@@H]3O[C@@H](CC(=O)NCc4ccc(F)cc4)CC[C@H]32)c1 | 35 | -5 | . | 0 | 0
SMILES | S100A4 MyoIIA | DENV2 CPE rescue | CaV13 ICDI inh | SIRT5 inh | MLL AF4-AF9 inh
CCCc1nc(Cl)c(C#N)c2c1CCCC2 | 2 | . | -18 | 112* | -6
COc1ccc(NC(=O)CSc2n[nH]c(-c3ccco3)n2)cc1 | -4 | 1 | -4 | 1 | -2
N/C(=N\OC(=O)c1ccccc1)c1ccccn1 | 3 | 2 | -6 | -5 | -1
CCOc1ccc(N2CC(C(=O)NNC(=O)c3ccc(Br)cc3)CC2=O)cc1 (configuration not stated) | 73* | 6 | -6 | 1 | 0
COc1ccc(NC(=O)Nc2ccc3c(c2)CC(=O)N([C@H](C)CO)C[C@@H](C)[C@H](CN(C)S(=O)(=O)c2cn(C)cn2)O3)cc1 | -7 | 75* | . | 1 | -2
Cc1ccc(C(=O)COC(=O)CN2C(=O)C3C4CC(C(Br)C4Br)C3C2=O)cc1 (configuration not stated) | -3 | 4 | -3 | 102* | -3
O=C(C[C@@H]1C=C[C@@H](NC(=O)Nc2ccc(C(F)(F)F)cc2)[C@@H](CO)O1)NCc1cccc(F)c1 | . | . | . | . | -2
O=C([C@@H]1[C@@H](CO)[C@@H]2Cn3c(ccc(/C=C/c4ccccc4)c3=O)[C@H]1N2)N1CCCCC1 | 1 | -4 | . | -119 | -3
COc1ccc(S(=O)(=O)N2CCC(C(=O)NCCC(=O)NCc3cccnc3)CC2)cc1 | -2 | 75* | -13 | 1 | -6
CCC(=O)N(C)C[C@H]1Oc2cc(Br)ccc2S(=O)(=O)N([C@@H](C)CO)C[C@H]1C | -7 | -5 | . | -2 | -1
Cc1noc(C)c1NC(=O)N(C)C[C@H]1Oc2c(NC(=O)Nc3ccc(C(F)(F)F)cc3)cccc2C(=O)N([C@@H](C)CO)C[C@@H]1C | 8 | 27* | . | 4 | -5
CO[C@@H]1CN(C)C(=O)c2cc(NS(=O)(=O)c3ccccc3)ccc2OC[C@H](C)N(C)C[C@H]1C | 2 | 21* | . | -4 | 0
C[C@@H]1CCCCO[C@H](CN(C)C(=O)Nc2ccc(C(F)(F)F)cc2)[C@@H](C)CN([C@@H](C)CO)C(=O)c2cc(NS(=O)(=O)c3ccc(F)cc3)ccc2O1 | 20 | -3 | . | 18* | 2
Cc1nc2nc(-c3ccccc3)cn2nc1C | -15 | 20 | 6 | 22* | 2
C[C@@H]1CN([C@H](C)CO)C(=O)c2cc(NC(=O)CCCN(C)C)ccc2O[C@@H](C)CCCCO[C@@H]1CN(C)Cc1ccc(C(F)(F)F)cc1 | 9 | -3 | . | -4 | 6
COc1cc(OC)cc(C(=O)NCCC(c2ccccc2)c2ccccc2)c1 | -7 | 45* | -4 | 2 | 0

Screening results from PubChem.
